pEC50, pIC50: −log10 of the molar value. Bounds are passed on as bounds.

Experiment [1] has as its system Vero. Description: Evaluated in vitro for their potential toxic effects against Vero cells. Format: functional, cell-based. As to conditions: Chlorocebus sabaeus. The gist of the method: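 Log-phase Vero cells were seeded at 5 × 10³ cells/well in 10-fold serial drug dilutions and incubated 3 days at 37 °C, 5% CO₂. MTT dye was added overnight, then solubilized for 5 h and read at 570 nm. IC50 was taken from median-effect concentration-response curves.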

For experiment [2], the system named is CCRF-CEM. Description: Evaluated in vitro for their potential toxic effects human CEM cells. Format: functional, cell-based. The gist of the method: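 CEM T-lymphoblastoid cells in log phase, 2.5 × 10³ cells/well, were exposed to 10-fold serial drug dilutions for 4 days at 37 °C, 5% CO₂. Viability was read by MTT (overnight dye, 5 h solubilization, 570 nm). IC50 was determined by the median-effect method.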

Experiment [3] has as its system Human immunodeficiency virus 1. The experiment in a line: (§1) In vitro anti-HIV activity was determined in PBM cells infected with HIV-1. Format: functional, organism-based. As to conditions: Human immunodeficiency virus 1, PBMC. The procedure, abridged:
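PHA-stimulated (2-3 days) human PBM cells from healthy seronegative donors, infected in bulk for 1 h with HIV-1 LAI (100 TCID50/1 × 10⁷ cells in flasks or 200 TCID50/6 × 10⁵ cells/well). Infected cells went onto 10-fold serial compound dilutions in RPMI-1640 with 16% FBS, DEAE-dextran and IL-2, 5 days at 37 °C. Virion-pelleted supernatant RT activity was measured by poly(rA)·oligo(dT)/³H-TTP incorporation (37 °C, 2 h). EC50/EC90 came from median-effect curves.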

Experiment [4] can be described thus: Evaluated in vitro for their potential toxic effects on uninfected PHA-stimulated human PBM cells. Format: functional, cell-based. The gist of the method: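 Uninfected PHA-stimulated PBM cells from healthy seronegative donors (Ficoll-Hypaque) were plated at 5 × 10⁴ cells/well with 10-fold serial drug dilutions for 5 days at 37 °C, 5% CO₂. The MTT readout was taken at 570 nm after overnight dye and 5 h solubilization. IC50 came from median-effect curves.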

Experiment [5] in a line: as §1. The note with it: Homo sapiens, PBMC.
The subject of experiment [6] is Human immunodeficiency virus 1. Description: Antiviral activity was determined against WT (HIV-1xxBRU). Format: functional. The gist of the method: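 Molecular infectious clone HIV-1 xxBru was used to infect PHA-stimulated human PBM cells in bulk for 1 h (100 TCID50/1 × 10⁷ cells or 200 TCID50/6 × 10⁵ cells/well). Cells were cultured 5 days at 37 °C with 10-fold serial compound dilutions. Readout was supernatant RT activity, with ³H-TTP incorporation on poly(rA)·oligo(dT). EC50 was derived by the median-effect method.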

The subject of experiment [7] is Human immunodeficiency virus 1. The experiment in a line: Antiviral activity was determined against lamivudine-resistant mutant M184V strain. Format: functional. The gist of the method:
(§2)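 Molecular clones HIV-1 xxBru (wild type) and HIV-1 M184Vpitt infected PHA-stimulated human PBM cells in bulk for 1 h. Cells were cultured with 10-fold serial compound dilutions, 5 days, 37 °C, 5% CO2. Read-out was supernatant RT activity with ³H-TTP incorporation. EC50 and EC90 were taken from concentration-response curves by the median effect method. Fold increase = EC90(M184V)/EC90(xxBru).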

Experiment [8] has as its system Vero (Chlorocebus sabaeus). Description: Evaluated in vitro for their potential toxic effects against Vero cells.
Experiment [9] can be described thus: Fold increase was determined from the ratio of EC90 (HIV-1M184V) / EC90 (HIV-1xxBRU). Format: functional. The gist of the method:
as §2

As for `Cc1cn([C@H]2S[C@@H](CO)C=C2F)c(=O)[nH]c1=O`, the pIC50 in experiment [1], in experiment [2] and in experiment [4] was < 4.00 in each case. In addition, the pEC50 – broadly, the negative decadic logarithm of the EC50, by convention in mol/L – in experiment [3] was < 4.00.
As to `Cc1cn([C@H]2C[C@H](N=[N+]=[N-])[C@@H](CO)O2)c(=O)[nH]c1=O` [ZIDOVUDINE], the pIC50 (in general, the IC50 on a negative log10 scale, so that one unit is a factor of ten) is 4.84 in experiment [1], 4.54 in experiment [2] and < 4.00 in experiment [4]. Also, the pEC50 in [5] is 8.40.
As for `Nc1ccn([C@H]2S[C@@H](CO)C=C2F)c(=O)n1`, the pIC50 in [2], in [8] and in [4] was < 4.00 each time. Further, the EC90 (in general, the point of the concentration-response curve where the effect stands at 90%) in experiment [6] was 1.4 µM; in experiment [7], > 100 µM. This molecule also showed a pEC50 in [3] of 6.92. In addition, the FI in [9] is > 100.
Take `Nc1nc(=O)n([C@H]2S[C@@H](CO)C=C2F)cc1F`: the pIC50 in experiment [1], in experiment [2] and in [4] was < 4.00 throughout. Also, the pEC50 in [3] was 6.82.
Take `O=c1ccn([C@H]2S[C@@H](CO)C=C2F)c(=O)[nH]1`: the pIC50 in [1], in experiment [2] and in [4] was < 4.00 throughout. In addition, the negative logarithm of the EC50 (pEC50) in experiment [3] was < 4.00.
`OC[C@H]1C=C(F)[C@@H](n2cnc3c(O)ncnc32)S1`: the pIC50 in experiment [1], in experiment [2] and in experiment [4] was < 4.00 each time. This molecule also gave a pEC50 in experiment [3] of 4.81.
Consider `Nc1ncnc2c1ncn2[C@H]1S[C@@H](CO)C=C1F`, for which the pIC50 in experiment [1], in [2] and in [4] was < 4.00 throughout. Moreover, in [3], the pEC50 is 5.77.
In the case of `Nc1nc(O)c2ncn([C@H]3S[C@@H](CO)C=C3F)c2n1`, the pIC50 in experiment [1] was 4.18; in [2], 4.38; in experiment [4], < 4.00. The molecule further had a pEC50 in experiment [3] of 4.36.
